The target in data set [1] is Glutamate NMDA receptor. Description: Inhibition of NMDA receptor in rat cortical cells assessed as NMDA-evoked increase in intracellular calcium level. The format is cell-based. In short, it runs like this: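 Rat cortical cell culture loaded with Fluo-4/AM. Baseline and NMDA-evoked intracellular Ca2+ changes monitored by fluorimetry on a plate reader. Number of experiments (n) given per compound.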
(In general: Calcium flux is commonly read through the fluorescence of an indicator in the cells.)

The species entered for another data set is Rattus norvegicus. Description: Inhibition of human recombinant NR1/NR2A receptor expressed in rat cortical cells assessed as NMDA-evoked increase in intracellular calcium level at 15 uM. The format is cell-based. The gist of the method: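 Fluo-4/AM Ca2+ fluorimetry on a plate reader, applied to cells expressing recombinant NR1/NR2A receptors. Inhibition (%) of the NMDA-evoked intracellular Ca2+ increase measured at 15 µM compound.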

Data set [2] concerns Mus musculus. Description: Analgesic activity against formalin-induced pain in mouse at 20 mg/kg, po. The following applies: in vivo. Further details: dose 20 mg/kg, route oral; call rule not given here. Type of data set: ADME, organism-based. In short, it runs like this: (§1)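 Fasted male NMRI mice (20–25 g) dosed orally with test drug or vehicle (5% Tween 80) 15 min before 20 µl of 1% formalin injected sc into right hindpaw. Licking/biting time read by visual observation at 20–25 min post-formalin (late phase). Percent decrease versus daily vehicle group; Mann–Whitney U-test; ED50 from Boltzmann sigmoidal fit.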

Data set [3] deals with Glutamate NMDA receptor (Rattus norvegicus) (UniProt P35439+Q00959+Q00960+Q00961+Q62645+Q8VHN2+Q9R1M7). Kind of data set: Inhibition of NMDA receptor in rat cortical cells assessed as NMDA-evoked increase in intracellular calcium level at 0.1 uM. Type of data set: cell-based. The gist of the method: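 Rat cortical cell culture loaded with Fluo-4/AM. Baseline and NMDA-evoked intracellular Ca2+ changes monitored by fluorimetry on a plate reader. Read-out is inhibition of the NMDA-evoked Ca2+ rise, with percent inhibition taken at 0.1 µM compound. Number of experiments (n) given per compound.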

The test system of data set [4] is Mus musculus. Description: Analgesic activity against formalin-induced pain in po dosed mouse. The format is ADME, organism-based. The gist of the method:
as §1

The target of data set [5] is Glutamate NMDA receptor. Description: Displacement of [3H]Ro-256981 from NMDA receptor in rat forebrain membrane. Type of data set: cell membranes. The gist of the method:
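Binding assay on rat forebrain membrane using tritiated Ro-25,6981 as radioligand.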
A general note: Loss of bound radioactivity is the signal in a displacement assay; it reports binding, not function.

The IC50 is the concentration needed to halve the response being measured. Usually inhibition stands for the drop in the measured response relative to a control, in per cent. Take `O=C(c1nc(=O)c2cc(O)ccc2[nH]1)N1CCC(Cc2ccccc2)CC1`: the IC50 on Glutamate NMDA receptor [1] is 317 nM. In the data set listed under Rattus norvegicus, the inhibition is 13.9%.
With `C[C@H]([C@@H](O)c1ccc(O)cc1)N1CCC(Cc2ccccc2)CC1`, the inhibition in the data set filed under Rattus norvegicus was -2.7%.
As to `O=C(c1cc(=O)c2cc(O)ccc2[nH]1)N1CCC(Cc2ccc(Cl)cc2)CC1`, the IC50 on Glutamate NMDA receptor [1] was determined as 9.1 nM. Moreover, the inhibition in the data set listed under Rattus norvegicus was -5.1%. In the data set on Mus musculus [2], the Activity result was “Not Active”.
Regarding `O=C(c1cc(=O)c2cc(O)ccc2[nH]1)N1CCC(Cc2ccccc2)CC1`, the IC50 on Glutamate NMDA receptor [1] came out at 9.1 nM. The inhibition in the data set listed under Rattus norvegicus is 8.9%. For the same compound, in the data set on Mus musculus [2], the Activity result is reported as “Not Active”.
Turning to `O=C(c1cc(=O)c2ccccc2[nH]1)N1CCC(Cc2ccccc2)CC1`, the inhibition stood at 1.1% in the data set filed under Rattus norvegicus and 4.5% in data set [3].
The matching figures for `CC(=O)Nc1ccc2[nH]c(C(=O)N3CCC(Cc4ccccc4)CC3)cc(=O)c2c1`: 12.4% and 2.6%.
A word on the ED50: it is the midpoint of the dose-response relation. A low value points to an effect at a small dose. As for `O=C(c1cc(=O)c2cc3[nH]c(=O)oc3cc2[nH]1)N1CCC(Cc2ccccc2)CC1`, the IC50 at Glutamate NMDA receptor [1] is 21.7 nM. For the same compound, the inhibition in the data set listed under Rattus norvegicus was -2.1%. The ED50 in the data set on Mus musculus [4] was over 20 mg/kg.
As for `O=C(c1cc(=O)c2cc(O)ccc2[nH]1)N1CCC(Oc2ccc(Cl)cc2)CC1`, on Glutamate NMDA receptor [1], the IC50 is 7.1 nM. In addition, the inhibition in the data set listed under Rattus norvegicus stood at 5.1%. Further, the Activity result with Mus musculus [2] was “Not Active”.
Regarding `O=C(c1cc(=O)c2cc(O)ccc2[nH]1)N1CCC(Oc2ccccc2)CC1`, the IC50 on Glutamate NMDA receptor [1] was 49.6 nM. Further, the inhibition in the data set listed under Rattus norvegicus came to 0.7%. Besides, it took a dose of 8.5 mg/kg to reach the 50% effect level in the data set with Mus musculus [4] (ED50).
Usually Ki stands for the equilibrium dissociation constant of an inhibitor or competing ligand from its target. Low readings indicate tighter binding, high ones weaker binding. Regarding `Cc1ccc(OC2CCN(C(=O)c3cc(=O)c4cc(O)ccc4[nH]3)CC2)cc1`, the IC50 at Glutamate NMDA receptor [1] was 6.2 nM. The inhibition in the data set listed under Rattus norvegicus was -3.5%. The same compound showed a Ki on Glutamate NMDA receptor [5] of 4.2 nM. The compound also yielded an ED50 in the data set with Mus musculus [4] of 8.2 mg/kg.
Regarding `O=C(c1cc(=O)c2cc(O)ccc2[nH]1)N1CCC(Cc2ccc(F)cc2)CC1`, the IC50 at Glutamate NMDA receptor [1] was 8.7 nM. The inhibition in the data set listed under Rattus norvegicus was -0.9%. It took a dose of 9.5 mg/kg to reach the 50% effect level in the data set on Mus musculus [4] (ED50).
As for `O=C(c1nc2ccc(O)cc2[nH]1)N1CCC(Cc2ccccc2)CC1`, the inhibition in the data set filed under Rattus norvegicus was 21%.
Same read-out and setting: the same measure for `O=C(c1cc2ccc(O)cc2[nH]1)N1CCC(Cc2ccccc2)CC1`: 15.6%.
On to `O=C(c1cc2cc(O)ccc2[nH]1)N1CCC(Cc2ccccc2)CC1`, for which the IC50 at Glutamate NMDA receptor [1] is 25 nM. Further, the inhibition in the data set filed under Rattus norvegicus worked out at 17.2%.
As to `O=C(c1cc(=O)c2ccc(O)cc2[nH]1)N1CCC(Cc2ccccc2)CC1`, the results for the inhibition (in the data set listed under Rattus norvegicus; in data set [3]) were 9.1% and 27.9%, respectively.
As to `Cc1ccc(CC2CCN(C(=O)c3cc(=O)c4cc(O)ccc4[nH]3)CC2)cc1`, the IC50 at Glutamate NMDA receptor [1] turned out to be 11 nM. Moreover, the inhibition in the data set listed under Rattus norvegicus was -2.4%. In the data set with Mus musculus [4], this compound showed an ED50 of 10.6 mg/kg.

Values taken from ChEMBL document CHEMBL1146273, “Kynurenic acid amides as novel NR2B selective NMDA receptor antagonists” (Bioorg Med Chem Lett, 2007).
